Kir21 inh: Kir2.1 (mouse) channel inhibition; P35561; HEK293-Kir2.1, FluxOR thallium flux fluorescence; hits give low values; B-score at 10 µM; hit rate 0.85% among 310,000;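 active means fluorescence ratio B-score at or below minus 3 SD of library scores, with starting-brightness B-score within 2 SD, cut at about -4.2 in these data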;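 further: channel flux triggered by added potassium and thallium sulfate stimulus; B-score of peak minus minimum fluorescence over baseline after thallium stimulus; more negative B-score means stronger Kir2.1 block with less thallium influx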
Target sequence (P35561 whole entry, looked up): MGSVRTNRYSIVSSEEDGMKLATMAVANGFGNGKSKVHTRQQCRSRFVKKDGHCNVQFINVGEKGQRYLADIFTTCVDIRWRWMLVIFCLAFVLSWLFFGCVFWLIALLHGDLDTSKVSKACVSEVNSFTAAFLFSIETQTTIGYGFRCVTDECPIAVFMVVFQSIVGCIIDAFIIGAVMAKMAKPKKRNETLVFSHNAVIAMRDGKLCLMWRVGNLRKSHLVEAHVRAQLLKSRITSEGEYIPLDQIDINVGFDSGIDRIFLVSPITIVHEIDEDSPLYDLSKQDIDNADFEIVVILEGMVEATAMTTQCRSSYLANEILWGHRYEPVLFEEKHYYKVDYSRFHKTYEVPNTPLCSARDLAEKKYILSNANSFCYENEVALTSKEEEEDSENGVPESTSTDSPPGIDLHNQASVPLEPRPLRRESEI
KCNQ1 block: blocks the human KCNQ1 potassium channel; AID 2642; P51787; CHO-K1 KCNQ1, FluxOR thallium flux fluorescence; hits give high values; B-score at 10 µM; hit rate 1.3% among 310,000;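 active means compounds whose thallium flux B-score, printed positive for inhibition, exceeds three library SD while starting fluorescence stays within three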;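 further: channel opened by potassium depolarization with thallium stimulus after 20 min compound exposure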
hERG rescue: hERG (human) protection from proarrhythmic block; Q12809; CHO-hERG, FluxOR thallium flux, dofetilide IC70 present; activation (rescue from dofetilide block), less the hit threshold, % at 10 µM; hit rate 0.51% among 310,000; AID 1511;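 active means activation above the mean of controls blocked by dofetilide plus 5 SD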;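 further: thallium influx through hERG after potassium depolarization seen as dye fluorescence rise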
KCNK9 inh: human KCNK9 channel inhibition; HEK293 KCNK9, FluxOR thallium flux fluorescence; hits give low values; B-score at 10 µM; hit rate 1.2% among 310,000;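 active means ratio B-score over 3 SD below the library mean, with starting fluorescence within 5 SD of its mean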;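 further: negative B-score means less thallium flux so channel inhibition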
KCNK3 block: human KCNK3 channel inhibition, primary screen | O14649 | CHO-KCNK3 thallium flux, FluxOR fluorescence; hits give low values | B-score at 10 µM | hit rate 0.84% among 340,000 | AID 602410;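 active means B-score under library mean minus 4 SD, starting fluorescence ratio at most library mean plus 5 SD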;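 further: more negative B-score means stronger inhibition of thallium flux through KCNK3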
KCNQ1 pot: potentiators or activators of human KCNQ1 potassium channel; B-score at 10 µM; hit rate 0.35% among 310,000; CHO-K1 KCNQ1, thallium flux FluxOR fluorescence; hits give high values;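 active means fluorescence ratio B-score, a plate-corrected score, at least three library SD, with initial intensity B-score within 5 SD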
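Schedule – 37 °C overnight plating, 90-min dark dye load, 20-min compound pretreatment · System – stable KCNQ1 CHO-K1 line · Probe or stimulus – thallium- and potassium-containing depolarizing buffer · Measured by – kinetic FluxOR fluorescence, 10 s baseline plus 110 s post-stimulus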
KCNQ1 block val: human KCNQ1 channel inhibition, validation assay. inhibition, % at 10 µM. AID 588353. hit rate 93% among 1,600. shares compounds with KCNQ1 block. KCNQ1 cell line, FluxOR thallium flux fluorescence;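 active means primary screen active, with duplicate mean exceeding buffer control mean plus 3 SD of buffer wells, cut at about 28% in these data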;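 further: 0% = buffer control ratio and 100% = XE991 inhibitor control ratio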
CHO Tl flux: KCNQ1 inhibitor counter-screen hit in parental CHO cells; shares compounds with KCNQ1 block; AID 588366; hit rate 21% among 1,600; fluorescence ratio (Tl flux) at 10 µM; parental CHO-K1, FluxOR thallium flux fluorescence ratio; hits give low values; zero means no signal rise above baseline;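 active means mean of duplicate thallium-flux fluorescence ratios in parental host cells more than 5 SD below the buffer control mean, cut at about 0.38 in these data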;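 further: ratio is peak minus minimum fluorescence divided by baseline fluorescence; actives read low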
KCNQ2 spec: selectivity of KCNQ1 inhibitors: inhibition of rat KCNQ2 channel; shares compounds with KCNQ1 block; KCNQ2 cells, FluxOR thallium flux fluorescence; inhibition, % at 10 µM; hit rate 71% among 1,600; AID 651746;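 active means mean percent inhibition of the KCNQ2 thallium signal more than 5 SD above the buffer-only control wells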;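 further: KCNQ2 expressed in CHO cells; 0% = buffer control wells and 100% = XE-991 inhibitor control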
KCNQ1-KCNE1 inh: selectivity of KCNQ1 inhibitors: inhibition of human KCNQ1/KCNE1 channel. shares compounds with KCNQ1 block. KCNQ1/KCNE1 cells, FluxOR thallium flux fluorescence. inhibition, % at 10 µM. hit rate 77% among 1,600;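 active means mean percent inhibition of duplicate wells above the buffer-only control mean plus 3 SD of those controls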;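 further: 0% = buffer only wells and 100% = XE-991 inhibitor control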
KCNK3 confirm: human KCNK3 channel inhibition, confirmation assay; shares compounds with KCNK3 block; CHO-KCNK3 thallium flux, FluxOR fluorescence; 0% buffer, 100% carvedilol maximal block; ratio percent of control, % at 10 µM; hit rate 99% among 2,400; AID 651638;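 active means ratio percent of control, averaged over triplicates, above buffer control mean plus 5 SD, cut at about 64% in these data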;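 further: ratio is the fluorescence rise from min to max over baseline after thallium stimulus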
KCNK3 noninduced: KCNK3 inhibitor counter-screen hit in non-induced cells | shares compounds with KCNK3 block | non-induced KCNK3 parental cells, FluxOR thallium flux; hits give low values | thallium flux ratio (lower = more inhibition) at 10 µM | hit rate 40% among 2,400 | AID 651747;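 active means thallium flux ratio, averaged over three wells, more than 5 SD below the buffer control mean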;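 further: host cells are CHO cells without KCNK3 induction; ratio is peak minus trough fluorescence over baseline then normalized to buffer controls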
* marks the source's active call; other numbers are inactive results. Only some compounds are listed: those with a hit (about 3.7% of all), similar ones and a draw of the others.

How did COc1cc2c(cc1OC)C(c1ccc(-c3ccccc3Cl)o1)=NCC2 do in these assays?
Kir21 inh: 0.01; KCNQ1 block: 12*; hERG rescue: -31; KCNK9 inh: inactive; KCNK3 block: -12*; KCNQ1 pot: inactive; KCNQ1 block val: 136*; CHO Tl flux: 0.37*; KCNQ2 spec: 145%*; KCNQ1-KCNE1 inh: 196%*; KCNK3 confirm: 101*; KCNK3 noninduced: 0.12*

Results for Cn1cnnc1SCC(=O)Nc1ncc(C(F)(F)F)cc1Cl ?
Kir21 inh: -1.1; KCNQ1 block: inactive; hERG rescue: -4; KCNK9 inh: inactive; KCNK3 block: inactive; KCNQ1 pot: inactive

Results for N#CCCN(C1CCCCC1)S(=O)(=O)c1cccc2nsnc12 ?
Kir21 inh: -1.6; KCNQ1 block: inactive; hERG rescue: -9; KCNK9 inh: inactive; KCNK3 block: inactive; KCNQ1 pot: inactive

Results for CC(=O)OCCNc1cc(N2CCN(C)CC2)c2noc3c2c1C(=O)c1ccccc1-3 ?
KCNK3 block: inactive

What do the screens show for `NNC(=S)Nc1c(Br)cc(F)cc1Br`?
Kir21 inh: -0.28; KCNQ1 block: inactive; hERG rescue: -10; KCNK9 inh: inactive; KCNK3 block: inactive; KCNQ1 pot: inactive

What do the screens show for `CCOc1ccc(OCC)c(NC(=O)Nc2ccc3c(c2)N(C)C(=O)CS3)c1`?
Kir21 inh: -0.02; KCNQ1 block: 14*; hERG rescue: -9; KCNK9 inh: inactive; KCNK3 block: -16*; KCNQ1 pot: inactive; KCNQ1 block val: 82*; CHO Tl flux: 0.47; KCNQ2 spec: 90%*; KCNQ1-KCNE1 inh: 152%*; KCNK3 confirm: 119*; KCNK3 noninduced: inactive

How did c1ccc(-c2cc(-c3nc4ccccc4[nH]3)c3ccccc3n2)cc1 do in these assays?
Kir21 inh: -0.14; KCNQ1 block: 8*; hERG rescue: -38; KCNK9 inh: -7.6*; KCNK3 block: -10*; KCNQ1 pot: inactive; KCNQ1 block val: 149*; CHO Tl flux: 0.25*; KCNQ2 spec: 122%*; KCNQ1-KCNE1 inh: active; KCNK3 confirm: 143*; KCNK3 noninduced: 0.13*

What do the screens show for `CC1=Nc2ccccc2/C1=C/c1sc(=S)n(-c2cccc(C(=O)O)c2)c1O`?
Kir21 inh: -6.3; KCNQ1 block: 15*; hERG rescue: 4; KCNK9 inh: inactive; KCNK3 block: -11*; KCNQ1 pot: inactive; KCNQ1 block val: 106*; CHO Tl flux: 0.34*; KCNQ2 spec: inactive; KCNQ1-KCNE1 inh: inactive; KCNK3 confirm: 145*; KCNK3 noninduced: 0.11*

What do the screens show for `CCOC(=O)C=C(C(=O)OCC)C(=O)OCC`?
KCNK3 block: inactive

Compound activity: PubChem BioAssay, Johns Hopkins Ion Channel Center
